Only some compounds are listed: those with a hit (about 3.1% of all), similar ones and a draw of the others.
GSIS activator – primary screen for activators of insulin secretion dependent on glucose, INS-1E cells, GLuc reporter luminescence; activation, % at 16.6 µM; 0.61% of 370,000 active; INS-1E GLuc reporter insulin secretion, 2-3 h; AID 743287;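 active means lowest replicate activation of at least 40%, so every replicate reaches that level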
F508del corr – correctors of CFTR F508del function in bronchial epithelial cells. CFBE cells, YFP halide quenching; stimulated with forskolin plus potentiator P3; % fluorescence drop versus neutral controls. activity (quench increase), % at 7.58 µM. 0.36% of 350,000 active. AID 720511;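 active means mean added fluorescence quench of at least 8% versus neutral control, with both replicates also reaching 8%; inconclusive means only one of the mean or replicate conditions met; inactive means mean below 8% and not both replicates reaching 8%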;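 further: cells transiently co-express mutant CFTR-F508del with the halide-sensitive YFP; corrector assay measuring rescue of mutant channel to the surface after 24 h compound exposure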
miR-122 sensor – inhibitors of miR-122 in Huh7 cells. Huh7 miR-122 Renilla luciferase sensor, 48 h; neutral wells = 0, positive control = 100. activation (reporter increase), % at 12.5 µM. 0.3% of 340,000 active;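 active means mean replicate activation score at least 90 and every replicate individually at or above 90; inconclusive means only one of the two criteria met; inactive means neither criterion met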;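 further: higher luciferase means less miR-122 activity so hits act as miR-122 inhibitors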
Cneo AK release – causes C. neoformans cell lysis. adenylate kinase release luminescence, 4 h; normalised: neutral wells 0, clomiphene wells 100. lysis activity, % at 15 µM. AID 651654. 0.2% of 360,000 active;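 active means mean lysis activity across replicates of at least 80%, whatever share of replicates individually reach that level; inactive means mean lysis activity below 80%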
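read-out = cell lysis signal | test system = log-phase Cryptococcus neoformans yeast cells | input = cells at 5 × 10^6 per mL | medium = fresh YPD growth medium | signal = luminescent adenylate kinase detection reagent | timing = 4 h at 37 °C static, read 1 h later | dosing = single dose | controls = Clomiphene as positive lysis control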
Ecoli rRNA inh – inhibits bacterial ribosomal RNA function over humanized ribosomes; E. coli WT GFP vs humanized-ribosome RFP mutants, fluorescence, 24 h; stronger effect = lower value; DMSO median 0, no signal -100; GFP signal change (wild-type ribosome), % (concentration not given with the values); 1.6% of 350,000 active; AID 720706;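 active means significant combined selectivity score with lowered wild-type GFP, culture density cut under 30%, mutant RFP and density less affected; inactive means any of these conditions unmet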
Env fusion inh – HIV envelope-mediated fusion inhibition. 1.1% of 360,000 active. HeLa-JRFL Env/CEM21 cell fusion, luciferase. inhibition, % at 12.3 µM. AID 651610;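 active means mean replicate inhibition score of at least 50 and every replicate individually at or above 50; inconclusive means only one of the two criteria met; inactive means mean below 50 and not all replicates reaching 50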
AID977621 – wild-type E. coli growth inhibition versus H69 humanized strain – H69 mutant RFP, wild-type GFP, cherry-pick, dose response. shares compounds with Ecoli rRNA inh. fluorescence, 24 h. activity change, negative = inhibition at 50 µM. 1,900 tested, under 10 active. AID 977621;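 active means Wild-type ribosome reporter drop at least double the humanized mutant ribosome reporter drop, growth loss under a set limit; inconclusive means no clear call, values can overlap the other calls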;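 further: wild-type GFP and H69 mutant RFP strains grown together 50/50 in each well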
AID977628 – E. coli growth inhibition, wild-type GFP versus h24 humanized RFP strain, dose response, h24 mutant RFP vs wild-type GFP, cherry-pick; shares compounds with Ecoli rRNA inh; E. coli WT GFP strain growth, fluorescence, 24 h; activity change, negative = inhibition at 50 µM; 1,900 tested, under 10 active;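 active means compound lowering the normal-ribosome reporter at least twice as much as the humanized-ribosome reporter, growth loss under a set limit; inconclusive means no clear call, values can overlap the other calls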;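 further: wild-type GFP and h24 humanized RFP strains co-cultured 1 to 1 per well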
Each line names hits and unclear results; the compound was inactive in the other large screens (follow-up assays come after a bar, where shown).

COc1ccc(/C=C/c2nc3ccccc3n2Cc2ccccc2OC)cc1	Ecoli rRNA inh -26 (no result: F508del corr, miR-122 sensor, Cneo AK release) | AID977621 inactive | AID977628 inactive
CCC1(CC)NC(=O)N(CC(=O)N2N=C(c3ccc(Cl)cc3)CC2c2ccco2)C1=O (centres undefined)	Ecoli rRNA inh -25 | AID977621 inactive | AID977628 inconclusive
CCOC(=O)C(C)(C)n1nnc(-c2ccc([N+](=O)[O-])cc2)n1	Ecoli rRNA inh -23 (no result: Cneo AK release) | AID977621 inactive | AID977628 inconclusive
O=C(N/N=C/c1ccco1)c1ccc2nc[nH]c2c1	none
N#Cc1nc(-c2ccco2)oc1NCc1ccccc1Cl	Ecoli rRNA inh -27 | AID977621 inactive | AID977628 inactive
Cc1ccn2cc(-c3cccc(NC(=O)c4cccs4)c3)nc2c1	Ecoli rRNA inh -36 (no result: miR-122 sensor, Cneo AK release) | AID977621 inactive | AID977628 inactive
O=C(O)c1ccc(Cl)c(S(=O)(=O)Nc2ccccc2Cc2ccccc2)c1	Ecoli rRNA inh -19 | AID977628 inconclusive
CCCC(=O)Nc1ccc2c(c1)C(=O)N(C)[C@@H]1CC[C@@H](CC(=O)NCC(F)(F)F)O[C@@H]1CO2	none
O=C(Nc1ccccc1)c1ccccc1NC(=O)C1CCCCC1	none (no result: GSIS activator, F508del corr, Ecoli rRNA inh, Env fusion inh)
CO[C@@H]1CN(C)C(=O)c2ccc(NC(=O)NC(C)C)cc2OC[C@@H](C)N(C)C[C@@H]1C	none (no result: miR-122 sensor)
Cc1cc(NS(=O)(=O)c2ccc(NC(=O)c3c(F)c(F)c(F)c(F)c3F)cc2)nc(C)n1	none
CN(C(=O)CN1C(=O)NC2(CCc3ccccc32)C1=O)C1CCCCC1 (centres undefined)	Ecoli rRNA inh -13 (no result: GSIS activator) | AID977621 inconclusive | AID977628 inactive
CCc1cccc(NC(=O)c2ccc3c(=O)n4c(nc3c2)CCCCC4)c1	Ecoli rRNA inh -19 (no result: GSIS activator) | AID977621 inactive | AID977628 inactive
O=S(=O)(c1ccccc1)N1CC[C@@H]2[C@H](CO)Nc3ccc(Br)cc3[C@@H]21	Ecoli rRNA inh -42 (no result: Env fusion inh) | AID977621 inactive
O=S(=O)(NCCCN1CCOCC1)c1ccc(Cl)s1	none (no result: miR-122 sensor, Cneo AK release)
CC(=O)Nc1ccc2c(c1)C(=O)N(C)C[C@@H](C)[C@@H](CN(C)C(C)=O)O2	none (no result: F508del corr, miR-122 sensor, Cneo AK release, Env fusion inh)
CO[C@@H]1CN(C)C(=O)c2cc(NC(=O)NC(C)C)ccc2OC[C@@H](C)N(Cc2ccc(-c3ccccn3)cc2)C[C@H]1C	none (no result: Env fusion inh)
NS(=O)(=O)c1ccc(NC(=O)CCC(=O)O)cc1	Ecoli rRNA inh -11 | AID977621 inactive | AID977628 inconclusive
Nc1c(Cl)cc(C2=NCCn3nc4ccccc4c32)cc1Cl	Ecoli rRNA inh -20 (no result: miR-122 sensor) | AID977621 inactive
CCNC(=O)[C@H]1[C@H](CO)[C@H]2Cn3c(ccc(C4=CCCCC4)c3=O)[C@@H]1N2Cc1ccncc1	none (no result: Env fusion inh)
CCc1nnc(NC(=O)CSc2nc(-c3ccccc3)c(-c3ccccc3)o2)s1	none (no result: F508del corr, miR-122 sensor, Cneo AK release)
Cc1noc(C)c1S(=O)(=O)Nc1ccc2c(c1)CC(=O)N([C@@H](C)CO)C[C@@H](C)[C@@H](CN(C)C)O2	none (no result: Env fusion inh)
Cc1nc(Nc2ccccc2)sc1C(=O)Nc1ccccc1	Ecoli rRNA inh -22 (no result: miR-122 sensor, Cneo AK release) | AID977621 inconclusive | AID977628 inconclusive
CC(C)NC(=O)Nc1ccc2c(c1)C(=O)N([C@H](C)CO)C[C@@H](C)[C@@H](CN(C)Cc1ccc(-c3ccccc3)cc1)O2	none
COc1cccc(C2=NN(C(=O)CCCC(=O)O)C(c3cccs3)C2)c1 (centres undefined)	none
O=C(NCc1ccccc1)c1cc(S(=O)(=O)N2CCCCC2)ccc1N1CCOCC1	Ecoli rRNA inh -18 | AID977621 inactive | AID977628 inactive
COc1ccc2c3c([nH]c2c1)[C@@H](CO)N(C(=O)C1CC1)CC31CN(Cc2nccs2)C1	none (no result: miR-122 sensor, Cneo AK release, Env fusion inh)
COc1ccc(-c2ccc3ccccc3n2)cc1OC	Ecoli rRNA inh -34 (no result: miR-122 sensor, Cneo AK release) | AID977628 inconclusive
COCC(=O)Nc1ccc2c(c1)C(=O)N(C)C[C@H](OC)[C@@H](C)CN(C(=O)c1cnccn1)[C@@H](C)CO2	none (no result: Env fusion inh)
CSc1ccc(CN(C)CC(=O)NC(C)c2ccccc2)cc1 (centres undefined)	Ecoli rRNA inh -31 | AID977621 inactive
CCOc1ccc(/C=C/C(=O)Oc2ccccc2)cc1	none
CCc1cc(CN2CCOCC2)c(NC(=O)c2ccccc2)s1	Ecoli rRNA inh -17 (no result: Cneo AK release) | AID977621 inactive | AID977628 inactive
COc1ccc(NC(=O)CCS(=O)(=O)c2ccccc2Cl)cc1S(=O)(=O)Nc1ccc(Cl)cc1	Ecoli rRNA inh -19 (no result: miR-122 sensor, Cneo AK release) | AID977621 inactive
Cc1ccccc1CSc1nnc(-c2ccccn2)n1C	Ecoli rRNA inh -21 | AID977621 inactive | AID977628 inconclusive
CCN1C(=O)c2cccc3c(S(=O)(=O)Nc4ccncc4)ccc1c23	none (no result: GSIS activator, F508del corr, Ecoli rRNA inh, Env fusion inh)
O=C(N[C@H]1C=C[C@H](CC(=O)N2CCN(c3ccccc3)CC2)O[C@@H]1CO)c1ccccc1	none (no result: miR-122 sensor)
COc1ccc(CN(C)C[C@H]2Oc3ccc(NC(=O)C4CC4)cc3CC(=O)N([C@H](C)CO)C[C@@H]2C)cc1	none (no result: miR-122 sensor, Cneo AK release, Env fusion inh)
C=CCn1c(C)cc(C(=O)CSc2nnc(C3CC3)n2C2CC2)c1C	Ecoli rRNA inh -20 | AID977621 inactive
COC(=O)c1sc(C(C)(C)C)cc1CS(=O)(=O)c1ccc(Cl)cc1	Ecoli rRNA inh -31 (no result: miR-122 sensor, Cneo AK release) | AID977621 inactive | AID977628 inactive
N#C[C@@H]1[C@H](c2ccc(C3=CCCCC3)cc2)[C@H](CO)N1C(=O)c1ccccn1	none (no result: miR-122 sensor)
CC(=O)Cc1cc(O)c2ccccc2c1OC(=O)c1ccc(Br)cc1	Ecoli rRNA inh -14 (no result: Cneo AK release) | AID977621 inactive | AID977628 inactive
O=C(O)CCCCCCCCc1cn(CC2CCCCC2)nn1	Ecoli rRNA inh -21 | AID977621 inconclusive
CCOC(=O)c1sc(Nc2cccc(Cl)c2)nc1C	Ecoli rRNA inh -23 | AID977621 inactive | AID977628 inactive
Nc1ccc(C(=O)OCCCc2nc3cc4ccccc4cc3[nH]2)cc1	Ecoli rRNA inh -17 | AID977621 inactive | AID977628 inactive
Cc1ccc(S(=O)(=O)N(C)C[C@H]2OCCCC[C@@H](C)Oc3ccc(NS(=O)(=O)c4cn(C)cn4)cc3C(=O)N([C@H](C)CO)C[C@H]2C)cc1	none
O=C(CSc1ccccc1)NCCCc1ccccc1	Ecoli rRNA inh -23 | AID977621 inactive | AID977628 inconclusive
CC(C)N(C[C@@H]1[C@H](c2ccccc2)[C@@H](CO)N1S(C)(=O)=O)C(=O)CN(C)C	none (no result: Env fusion inh)
